Measured values from ChEMBL document CHEMBL5252510, “A Novel Potent Oral Series of VEGFR2 Inhibitors Abrogate Tumor Growth by Inhibiting Angiogenesis” (J Med Chem, 2016).
Activity calls are given as the source filed them. The calls are words filed in the database; no cut-off is given here.

Key:
[1] = target: Fibroblast growth factor receptor 3 (Homo sapiens) (UniProt P22607); assay: Inhibition of human recombinant GST-fused FGFR3 expressed in baculovirus expression system using poly-Glu-Tyr (4:1) as substrate measured after 10 mins in presence of gamma-[33P]-ATP by scintillation counting analysis
Summary of the method: (§1)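 GST-fused kinase domains were expressed in baculovirus and purified on glutathione-Sepharose. 10 min at ambient temperature, stopped with EDTA. Filter binding and scintillation counting. IC50 by linear regression of percent inhibition.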

BaF3 [2] = assay: Antiproliferative activity against mouse BaF3 cells expressing Tel-FGFR3 assessed as cell growth inhibition measured after 72 hrs by Alamar Blue assay; conditions: BaF3, 72 h
BaF3 [3] = assay: Antiproliferative activity against mouse BaF3 cells expressing NPM-ALK assessed as cell growth inhibition measured after 72 hrs by Alamar Blue assay; conditions: BaF3, 72 h
BaF3 [4] = assay: Antiproliferative activity against mouse BaF3 cells expressing FLT3-ITD assessed as cell growth inhibition measured after 72 hrs by Alamar Blue assay; conditions: BaF3, 72 h
[5] = target: Hepatocyte growth factor receptor (Homo sapiens) (UniProt P08581); assay: Inhibition of human recombinant GST-fused c-MET expressed in baculovirus expression system using poly-Glu-Tyr (4:1) as substrate measured after 10 mins in presence of gamma-[33P]-ATP by scintillation counting analysis; summary of the method: as §1
BaF3 [6] = assay: Antiproliferative activity against mouse BaF3 cells expressing Tel-IGF-1R assessed as cell growth inhibition measured after 72 hrs by Alamar Blue assay; conditions: BaF3, 72 h
BaF3 [7] = assay: Antiproliferative activity against mouse BaF3 cells expressing Trp-MET assessed as cell growth inhibition measured after 72 hrs by Alamar Blue assay; conditions: BaF3, 72 h
BaF3 [8] = assay: Antiproliferative activity against mouse BaF3 cells assessed as cell growth inhibition measured after 72 hrs by Alamar Blue assay; conditions: BaF3, 72 h
HUVEC [9] = assay: Antiproliferative activity against VEGF-stimulated HUVEC cells assessed as cell growth inhibition measured after 24 hrs by BrdUrd incorporation based spectrophotometric analysis; conditions: Homo sapiens
BaF3 [10] = assay: Antiproliferative activity against mouse BaF3 cells expressing Bcr-ABL assessed as cell growth inhibition measured after 72 hrs by Alamar Blue assay; conditions: BaF3, 72 h
BaF3 [11] = assay: Antiproliferative activity against mouse BaF3 cells expressing KIT D816V mutant assessed as cell growth inhibition measured after 72 hrs by Alamar Blue assay; conditions: BaF3, 72 h
[12] = target: Cyclin-dependent kinase 1 (Homo sapiens) (UniProt P06493); assay: Inhibition of human recombinant GST-fused CDK1 expressed in baculovirus expression system using poly-Glu-Tyr (4:1) as substrate measured after 10 mins in presence of gamma-[33P]-ATP by scintillation counting analysis; summary of the method: as §1
BaF3 [13] = assay: Antiproliferative activity against mouse BaF3 cells expressing Tel-PDGFRbeta assessed as cell growth inhibition measured after 72 hrs by Alamar Blue assay; conditions: BaF3, 72 h
BaF3 [14] = assay: Antiproliferative activity against mouse BaF3 cells expressing ERBB2 V659E mutant assessed as cell growth inhibition measured after 72 hrs by Alamar Blue assay; conditions: BaF3, 72 h
HUVEC [15] = assay: Antiproliferative activity against bFGF-stimulated HUVEC cells assessed as cell growth inhibition measured after 24 hrs by BrdUrd incorporation based spectrophotometric analysis; conditions: Homo sapiens
BaF3 [16] = assay: Antiproliferative activity against mouse BaF3 cells expressing PTC3-RET assessed as cell growth inhibition measured after 72 hrs by Alamar Blue assay; conditions: BaF3, 72 h
[17] = Antitumor activity against rat BN472 cell implanted in Brown-Norway rat assessed as tumor growth inhibition by measuring T/C ratio at 100 mg/kg, po qd measured upto 14 days; type: functional; conditions: time <= 14 day
Summary of the method: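 Female Brown-Norway rats (160-180 g) given 3 mm³ BN472 tumor fragments in mammary fat pads; at about 200 mm², randomized into groups of 7-8 and dosed orally with compound or PEG300 vehicle over 14 days; tumor growth followed, T/C computed; significance by 2-way RM-ANOVA.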

[18] = target: Vascular endothelial growth factor receptor 2 (Mus musculus, UniProt P35918); assay: Inhibition of mouse recombinant GST-fused VEGFR2 kinase domain expressed in baculovirus expression system using poly-Glu-Tyr (4:1) as substrate measured after 10 mins in presence of gamma-[33P]-ATP by scintillation counting analysis; summary of the method: as §1
B16-BL6 [19] = assay: Antitumor activity against mouse B16-BL6 cells implanted in C57BL/6jNpa mouse assessed as primary tumor growth inhibition by measuring T/C ratio at 100 mg/kg, po qd administered started on day 7 post implantation measured after 21 days; type: functional; conditions: time 7-21 day
Summary of the method: (§2)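 Female C57BL/6JNpa mice, 50000 B16/BL6 cells intradermally in both ear pinnae; primary tumor area (mm²) imaged days 7, 14, 21; randomized day 7 into groups of 5-6, oral dosing in PEG200 or PEG300 vehicle daily (or every 2 days) for 14 days; day 21 cervical lymph nodes weighed, metastasis lysates assayed for TIE-2 by ELISA; T/C ratios.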

B16-BL6 [20] = assay: Antitumor activity against mouse B16-BL6 cells implanted in C57BL/6jNpa mouse assessed as metastatic tumor growth inhibition by measuring T/C ratio at 100 mg/kg, po qd administered started on day 7 post implantation measured after 21 days relative to control; type: functional; conditions: time 7-21 day; summary of the method: as §2
Mus musculus = assay: Anti-angiogenesis activity in FVB mouse model assessed as inhibition of VEGF-induced tissue weight at 50 mg/kg, po qd treated for 4 to 6 hrs prior to chamber implantation and continuing for 4 days measured after 24 hrs post last dose; type: functional, organism-based; conditions: time 5.0 day
Summary of the method: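 Chamber model in female FVB mice: VEGF (2 μg/mL) agar/heparin chambers s.c. in flank, oral dosing once daily starting 4-6 h before implantation and continuing 4 days; vascularized tissue harvested and weighed 24 h after final dose; 6 mice per group.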

[21] = Antitumor activity against rat BN472 cell implanted in Brown-Norway rat assessed as tumor growth inhibition by measuring T/C ratio at 30 mg/kg, po qd measured upto 14 days; type: functional; conditions: time <= 14 day
Summary of the method: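 Female Brown-Norway rats (160–180 g) received 3 mm³ BN472 tumor fragments in the mammary fat pad. Randomized at about 200 mm² tumor, 2–3 weeks after transplant, into groups of 7–8. Oral daily dosing in PEG300 vehicle for 14 days. Tumor growth curves were compared with vehicle. Experiment run twice.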

Chain of Vascular endothelial growth factor receptor 2 (P35918 whole entry, the tested form may be a part): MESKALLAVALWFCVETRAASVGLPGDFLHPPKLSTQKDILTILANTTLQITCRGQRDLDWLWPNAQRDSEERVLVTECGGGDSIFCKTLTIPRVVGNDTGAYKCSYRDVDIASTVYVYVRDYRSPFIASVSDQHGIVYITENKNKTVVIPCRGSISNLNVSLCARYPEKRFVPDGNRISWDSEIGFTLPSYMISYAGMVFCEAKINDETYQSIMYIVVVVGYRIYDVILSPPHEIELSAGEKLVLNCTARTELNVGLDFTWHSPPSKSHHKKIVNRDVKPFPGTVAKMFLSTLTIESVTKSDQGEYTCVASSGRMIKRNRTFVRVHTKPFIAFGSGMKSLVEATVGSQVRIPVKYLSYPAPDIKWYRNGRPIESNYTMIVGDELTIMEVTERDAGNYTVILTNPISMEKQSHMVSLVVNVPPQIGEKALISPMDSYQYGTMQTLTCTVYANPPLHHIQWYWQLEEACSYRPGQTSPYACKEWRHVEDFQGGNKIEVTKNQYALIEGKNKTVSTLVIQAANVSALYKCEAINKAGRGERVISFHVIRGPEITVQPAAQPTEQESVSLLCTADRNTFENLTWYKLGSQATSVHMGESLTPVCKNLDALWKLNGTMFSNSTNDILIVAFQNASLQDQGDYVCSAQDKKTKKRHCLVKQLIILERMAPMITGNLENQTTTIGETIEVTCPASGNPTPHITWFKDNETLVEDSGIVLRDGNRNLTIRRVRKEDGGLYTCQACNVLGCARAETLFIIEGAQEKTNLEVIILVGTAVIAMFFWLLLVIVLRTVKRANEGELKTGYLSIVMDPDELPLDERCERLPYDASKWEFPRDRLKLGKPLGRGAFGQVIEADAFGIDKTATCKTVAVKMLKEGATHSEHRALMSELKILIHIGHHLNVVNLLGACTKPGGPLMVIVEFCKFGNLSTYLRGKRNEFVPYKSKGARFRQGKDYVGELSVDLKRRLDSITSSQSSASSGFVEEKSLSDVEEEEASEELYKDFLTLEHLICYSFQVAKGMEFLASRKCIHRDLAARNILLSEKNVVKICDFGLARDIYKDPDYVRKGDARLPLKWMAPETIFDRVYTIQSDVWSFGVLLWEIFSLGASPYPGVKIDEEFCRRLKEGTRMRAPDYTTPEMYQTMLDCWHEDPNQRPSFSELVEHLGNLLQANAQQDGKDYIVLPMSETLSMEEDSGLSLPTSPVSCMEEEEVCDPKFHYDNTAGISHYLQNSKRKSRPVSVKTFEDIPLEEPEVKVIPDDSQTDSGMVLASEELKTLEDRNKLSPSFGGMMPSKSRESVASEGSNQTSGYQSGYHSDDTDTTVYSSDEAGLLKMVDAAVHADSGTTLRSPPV
Chain of Cyclin-dependent kinase 1 (Homo sapiens) (P06493 whole entry, looked up, the tested form may be a part): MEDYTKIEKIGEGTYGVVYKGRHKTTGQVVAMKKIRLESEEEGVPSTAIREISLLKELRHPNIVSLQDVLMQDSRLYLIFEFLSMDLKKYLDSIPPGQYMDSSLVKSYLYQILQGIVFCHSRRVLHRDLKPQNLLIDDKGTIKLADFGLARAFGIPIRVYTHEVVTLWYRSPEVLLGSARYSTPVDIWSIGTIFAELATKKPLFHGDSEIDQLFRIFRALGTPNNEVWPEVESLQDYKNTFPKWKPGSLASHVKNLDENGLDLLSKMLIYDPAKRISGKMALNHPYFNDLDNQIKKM
Chain of Hepatocyte growth factor receptor (Homo sapiens) (P08581 whole entry, the tested form may be a part): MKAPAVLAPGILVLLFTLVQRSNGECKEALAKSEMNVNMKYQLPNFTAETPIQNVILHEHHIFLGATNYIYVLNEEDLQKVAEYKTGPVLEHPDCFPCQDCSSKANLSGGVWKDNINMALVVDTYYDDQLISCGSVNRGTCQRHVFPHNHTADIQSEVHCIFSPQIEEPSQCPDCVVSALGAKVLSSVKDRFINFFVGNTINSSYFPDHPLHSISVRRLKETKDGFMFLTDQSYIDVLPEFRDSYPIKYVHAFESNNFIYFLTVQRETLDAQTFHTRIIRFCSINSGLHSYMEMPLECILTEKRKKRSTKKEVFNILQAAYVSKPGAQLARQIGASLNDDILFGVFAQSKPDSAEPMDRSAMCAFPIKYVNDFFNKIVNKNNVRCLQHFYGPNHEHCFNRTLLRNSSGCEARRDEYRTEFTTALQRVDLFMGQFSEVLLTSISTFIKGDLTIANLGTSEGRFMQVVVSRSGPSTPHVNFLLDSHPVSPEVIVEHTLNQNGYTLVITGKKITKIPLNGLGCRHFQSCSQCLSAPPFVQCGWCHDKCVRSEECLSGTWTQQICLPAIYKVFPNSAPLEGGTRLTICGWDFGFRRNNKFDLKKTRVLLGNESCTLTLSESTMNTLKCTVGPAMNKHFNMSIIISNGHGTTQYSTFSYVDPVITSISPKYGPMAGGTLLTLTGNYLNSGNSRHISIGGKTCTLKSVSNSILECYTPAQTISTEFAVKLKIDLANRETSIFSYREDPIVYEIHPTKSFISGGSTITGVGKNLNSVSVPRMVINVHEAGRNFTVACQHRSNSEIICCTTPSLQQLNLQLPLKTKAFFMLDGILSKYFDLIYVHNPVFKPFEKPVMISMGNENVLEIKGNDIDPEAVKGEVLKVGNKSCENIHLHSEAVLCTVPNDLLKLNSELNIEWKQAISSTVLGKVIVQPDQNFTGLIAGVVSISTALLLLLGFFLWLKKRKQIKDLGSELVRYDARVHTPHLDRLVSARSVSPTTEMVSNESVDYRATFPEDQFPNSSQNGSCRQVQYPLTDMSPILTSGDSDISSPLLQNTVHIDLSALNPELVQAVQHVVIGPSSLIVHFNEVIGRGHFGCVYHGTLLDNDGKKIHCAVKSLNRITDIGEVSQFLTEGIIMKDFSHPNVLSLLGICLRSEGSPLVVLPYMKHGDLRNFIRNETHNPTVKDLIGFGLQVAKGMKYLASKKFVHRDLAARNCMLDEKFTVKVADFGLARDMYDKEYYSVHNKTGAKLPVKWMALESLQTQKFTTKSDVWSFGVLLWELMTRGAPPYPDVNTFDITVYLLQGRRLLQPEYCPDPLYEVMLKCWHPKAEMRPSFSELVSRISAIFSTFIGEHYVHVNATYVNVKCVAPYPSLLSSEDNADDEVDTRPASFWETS
Chain of Fibroblast growth factor receptor 3 (Homo sapiens) (P22607 23-806 limits assumed): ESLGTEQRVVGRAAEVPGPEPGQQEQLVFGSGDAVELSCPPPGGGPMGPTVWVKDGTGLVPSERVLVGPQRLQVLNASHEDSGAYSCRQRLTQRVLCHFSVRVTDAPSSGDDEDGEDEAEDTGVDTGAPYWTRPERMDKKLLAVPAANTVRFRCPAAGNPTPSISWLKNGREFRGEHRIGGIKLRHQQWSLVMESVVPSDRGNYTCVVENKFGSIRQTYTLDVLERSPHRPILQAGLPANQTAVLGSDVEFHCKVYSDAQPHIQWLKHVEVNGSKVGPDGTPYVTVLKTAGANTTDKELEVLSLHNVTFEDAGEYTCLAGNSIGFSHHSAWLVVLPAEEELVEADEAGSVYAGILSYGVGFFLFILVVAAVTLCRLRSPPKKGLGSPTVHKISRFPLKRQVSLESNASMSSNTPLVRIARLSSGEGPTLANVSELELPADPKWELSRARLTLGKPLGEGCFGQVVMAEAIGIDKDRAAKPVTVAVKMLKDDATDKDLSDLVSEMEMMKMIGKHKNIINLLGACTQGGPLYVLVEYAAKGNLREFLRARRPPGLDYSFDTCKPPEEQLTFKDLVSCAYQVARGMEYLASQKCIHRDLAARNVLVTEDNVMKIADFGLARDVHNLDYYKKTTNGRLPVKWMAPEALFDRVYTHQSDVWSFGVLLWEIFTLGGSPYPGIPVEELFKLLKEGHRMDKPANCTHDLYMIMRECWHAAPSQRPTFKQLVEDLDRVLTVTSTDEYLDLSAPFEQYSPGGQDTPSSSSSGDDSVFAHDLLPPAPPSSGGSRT

| SMILES | IC50 (BaF3 [2]) | IC50 (BaF3 [3]) | IC50 (BaF3 [4]) | IC50 (BaF3 [6]) | IC50 (BaF3 [7]) | IC50 (BaF3 [8]) | IC50 (HUVEC [9]) | IC50 (BaF3 [10]) | IC50 (BaF3 [11]) | IC50 (BaF3 [13]) | IC50 (BaF3 [14]) | IC50 (HUVEC [15]) | IC50 (BaF3 [16]) | further results |
| --- | --- | --- | --- | --- | --- | --- | --- | --- | --- | --- | --- | --- | --- | --- |
| CCN(CC)CCNC(=O)c1c(C)[nH]c(/C=C2\C(=O)Nc3ccc(F)cc32)c1C [SUNITINIB] | 1.56 µM | 1.15 µM | 0.035 µM | 1.29 µM | 5.12 µM | > 10 µM | 0.007 µM | 7.18 µM | 1.47 µM | 0.0023 µM | 3.85 µM | > 3 µM | 0.297 µM | inhibition [1]: Active; inhibition [5]: Active; inhibition [12]: Active |
| O=C(Nc1cccc(C(F)(F)F)c1)c1ccccc1NCc1ccncc1 | > 5.5 µM | > 5.5 µM | > 5.5 µM | 8.4 µM | > 5.5 µM | > 10 µM | 0.001 µM | > 5.5 µM | > 5.5 µM | 0.019 µM | 5.6 µM | > 3 µM | 2.9 µM | T/C [17]: 0.37; IC50 [18]: 0.055 µM; T/C (B16-BL6 [19]): 0.35; T/C (B16-BL6 [20]): 0.17 |
| COc1cc2/c(=N/c3ccc(Br)cc3F)nc[nH]c2cc1OCC1CCN(C)CC1 [VANDETANIB] | – | – | – | – | – | – | – | – | – | – | – | – | – | Activity (Mus musculus): Active; T/C [21]: 0.35 |
